Experimental data taken from ChEMBL document CHEMBL1221292, “Design, synthesis, and evaluation of quinazoline T cell proliferation inhibitors” (Bioorg Med Chem, 2010).
Activity calls are given as the source filed them. The rule behind the calls is not given here.

Legend:
[1] = system: PBMC; assay: Antiproliferative activity against ConA-stimulated human PBMC after 72 hrs by BrdU incorporation assay; type: functional, cell-based
Procedure, shortened: (§1)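 Cells grown in RPMI at 37 °C, 5% CO2, then serum-starved 12 h. PBMC stimulated with ConA 10 µg/mL; Jurkat need no stimulation. 1 × 10^5 cells cultured 3 days with or without inhibitor, duplicate wells. Labelled with 10 µM BrdU, DNA denatured, anti-BrdU-POD added, colorimetric TMB read-out; IC50 derived.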

[2] = system: Jurkat; assay: Antiproliferative activity against human Jurkat cells after 72 hrs by BrdU incorporation assay; type: functional, cell-based; procedure, shortened: as §1
[3] = system: PBMC; assay: Inhibition of anti-TCR-stimulated IL2 production in human PBMC cells […] after 12 hrs by ELISA; type: functional, cell-based
Procedure, shortened: (§2)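 Jurkat or PBMC treated 12 h with 1 µM, 0.5 µM or no inhibitor. 1 × 10^6 cells were then stimulated 12 h with plate-bound anti-TCR C305 (1:500) alone, or with anti-CD28 (1:100) and/or PMA (50 ng/ml); ionomycin 1 µM was also used. Cells spun out at 130g. Supernatant IL-2 measured by ELISA, absorbance 450 nm.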

[4] = system: Jurkat; assay: Inhibition of PMA/anti-CD28-stimulated IL2 production in human Jurkat cells […] after 12 hrs by ELISA; type: functional, cell-based; procedure, shortened: as §2
[5] = system: Jurkat; assay: Inhibition of TCR-mediated Zap70 phosphorylation in human Jurkat cells after 16 hrs by Western blotting; type: cell-based
Procedure, shortened: (§3)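 Jurkat treated 16 h with inhibitor, then stimulated 1 min at 37 °C with C305 (1:500) or mock PBS. Cells lysed at 2 × 10^7 cells/mL in NP-40 buffer with phosphatase and protease inhibitors. SLP-76 immunoprecipitated; pTyr detected by Western blot with 4G-10. For ZAP-70 activity, ZAP-70 IP was incubated with recombinant His-SLP-76 and 5 µM ATP for 15 min at 30 °C, then blotted for pTyr.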

[6] = system: Jurkat; assay: Inhibition of TCR-mediated SLP76 phosphorylation in human Jurkat cells after 16 hrs by Western blotting; type: cell-based; procedure, shortened: as §3
[7] = system: Jurkat; assay: Antiproliferative activity against non-stimulated human Jurkat cells after 72 hrs by BrdU incorporation assay; type: functional, cell-based; procedure, shortened: as §1
[8] = system: Jurkat; assay: Antiproliferative activity against ConA-stimulated human Jurkat after 72 hrs by BrdU incorporation assay; type: functional, cell-based
[9] = system: PBMC; assay: Antiproliferative activity against non-stimulated human PBMC after 72 hrs by BrdU incorporation assay; type: cell-based
[10] = Antiproliferative activity against stimulated human keratinocytes after 72 hrs by BrdU incorporation assay; type: functional, cell-based; details: Keratinocyte
[11] = system: PC-3; assay: Antiproliferative activity against non-stimulated human PC3 after 72 hrs by BrdU incorporation assay; type: functional, cell-based; details: PC-3, 72 h
[12] = system: PC-3; assay: Antiproliferative activity against stimulated human PC3 after 72 hrs by BrdU incorporation assay; type: functional, cell-based; details: PC-3, 72 h
[13] = system: HEK293; assay: Antiproliferative activity against non-stimulated human HEK293 cells after 72 hrs by BrdU incorporation assay; type: functional, cell-based; details: HEK293, 72 h
[14] = system: HEK293; assay: Antiproliferative activity against FCS-stimulated human HEK293 cells after 72 hrs by BrdU incorporation assay; type: functional, cell-based; details: HEK293, 72 h
Procedure, shortened: (§4)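 Non-hematopoietic lines grown in DMEM, serum-starved 12 h, then stimulated: 10% FCS (HEK293, A375), PDGF 30 ng/mL (NIH 3T3), EGF 30 ng/mL (MDA-MB-231). 1 × 10^5 cells cultured 3 days over increasing inhibitor concentrations, duplicate wells. Proliferation by 10 µM BrdU labelling with colorimetric anti-BrdU-POD ELISA (TMB).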

[15] = system: A-375; assay: Antiproliferative activity against non-stimulated human A375 cells after 72 hrs by BrdU incorporation assay; type: functional, cell-based; details: A-375, 72 h
[16] = system: A-375; assay: Antiproliferative activity against FCS-stimulated human A375 cells after 72 hrs by BrdU incorporation assay; type: functional, cell-based; details: A-375, 72 h; procedure, shortened: as §4
[17] = system: NIH3T3; assay: Antiproliferative activity against non-stimulated mouse NIH/3T3 cells after 72 hrs by BrdU incorporation assay; type: functional, cell-based; details: NIH3T3, 72 h
[18] = system: NIH3T3; assay: Antiproliferative activity against PDGF-stimulated mouse NIH/3T3 cells after 72 hrs by BrdU incorporation assay; type: functional, cell-based; details: NIH3T3, 72 h; procedure, shortened: as §4
[19] = system: MDA-MB-231; assay: Antiproliferative activity against non-stimulated human MDA-MB-231 cells after 72 hrs by BrdU incorporation assay; type: functional, cell-based; details: MDA-MB-231, 72 h
[20] = system: PBMC; assay: Cell cycle arrest in human PBMC assessed as accumulation at G2 phase by flow cytometry; type: functional
Procedure, shortened: (§5)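 PBMC treated with inhibitor 12 and 24 h, then pelleted, PBS-washed and fixed in cold 70% ethanol for at least 12 h. RNase A added for 30 min in the dark, then propidium iodide; DNA content analysed by FACS for G2 and sub-G1 fractions.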

[21] = system: PBMC; assay: Cell cycle arrest in human PBMC assessed as accumulation at subG1 phase by flow cytometry; type: functional; procedure, shortened: as §5
[22] = system: Jurkat; assay: Inhibition of anti-TCR-stimulated IL2 production in human Jurkat cells […] by ELISA; type: functional, cell-based; procedure, shortened: as §2
[23] = system: Jurkat; assay: Inhibition of anti-TCR/antiCD28-stimulated IL2 production in human Jurkat cells […] after 12 hrs by ELISA; type: functional, cell-based; procedure, shortened: as §2
[24] = system: PBMC; assay: Inhibition of PMA/anti-CD28-stimulated IL2 production in human PBMC cells up to 5 uM after 12 hrs by ELISA; type: functional, cell-based; procedure, shortened: as §2
[25] = system: PBMC; assay: Inhibition of anti-TCR/PMA-stimulated IL2 production in human PBMC cells […] after 12 hrs by ELISA; type: functional, cell-based; procedure, shortened: as §2
[26] = system: Splenocyte; assay: Inhibition of irradiated BALB/c mouse splenocyte-stimulated IL2 secretion in 2C mouse splenocyte after 72 hrs by mixed lymphocyte reaction; type: functional, cell-based
Procedure, shortened: (§6)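 MLR: splenocytes from 2c mice stimulated by irradiated BALB/c splenocytes in the presence of compound at the specified concentrations, 96-well cultures up to 72 h. Supernatants collected at 24, 48 and 72 h; IL-2 measured by ELISA at 450 nm.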

[27] = system: Splenocyte; assay: Inhibition of irradiated BALB/c mouse splenocyte-stimulated IL2 secretion in 2C mouse splenocyte at 1 uM after 24 hrs by mixed lymphocyte reaction; type: functional, cell-based; procedure, shortened: as §6
[28] = system: PBMC; assay: Antiproliferative activity against ODN2006-stimulated human PBMC after 72 hrs by BrdU incorporation assay; type: functional, cell-based
Procedure, shortened: (§7)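 PBMC isolated from healthy donor blood on Ficoll. CD3+ T cells purified with anti-CD3 (autoMACS), identity confirmed as CD3+ by flow cytometry; CD3-depleted PBMC also kept. Stimulation: ConA (10 µg/mL), ODN2006 (0.5 µg/mL) or LPS (50 µg/mL); depleted PBMC got ODN2006 or LPS. Cultured 72 h with inhibitor. Read-out was BrdU uptake, normalized to maximal proliferation without inhibitor.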

[29] = system: PBMC; assay: Antiproliferative activity against LPS-stimulated human PBMC after 72 hrs by BrdU incorporation assay; type: functional, cell-based; procedure, shortened: as §7
[30] = system: PBMC; assay: Antiproliferative activity against CD3+ expressing human PBMC after 72 hrs by BrdU incorporation assay; type: functional, cell-based; procedure, shortened: as §7
[31] = system: PBMC; assay: Antiproliferative activity against CD3 deficient human PBMC after 72 hrs by BrdU incorporation assay; type: functional, cell-based; procedure, shortened: as §7
[32] = system: MDA-MB-231; assay: Antiproliferative activity against stimulated human MDA-MB-231 cells after 72 hrs by BrdU incorporation assay; type: functional, cell-based; details: MDA-MB-231, 72 h; procedure, shortened: as §4

## Oc1cc(-c2nc(NCc3ccc(Cl)c(Cl)c3)c3ccccc3n2)cc(O)c1O
[1]
  IC50: 2600 nM
[2]
  IC50: 3640 nM

## COc1ccc(CNc2nc(-c3cc(OC)c(OC)c(OC)c3)nc3ccccc23)cc1
[1]
  IC50: 500 nM
[2]
  IC50: 1100 nM

## COc1cc(-c2nc(Nc3ccc(C)cc3)c3ccccc3n2)cc(OC)c1OC
[3]
  inhibition: inactive
[4]
  inhibition: inactive
[5]
  inhibition: Dose-dependent effect
[6]
  inhibition: Dose-dependent effect
[1]
  IC50: 70 nM
[2]
  IC50: 29 nM
[7]
  IC50: 50 nM
[8]
  IC50: 100 nM
[9]
  IC50: 50 nM
[10]
  IC50: > 10000 nM
[11]
  IC50: 10000 nM
[12]
  IC50: > 10000 nM
[13]
  IC50: 10000 nM
[14]
  IC50: 10000 nM
[15]
  IC50: 800 nM
[16]
  IC50: > 10000 nM
[17]
  IC50: 3000 nM
[18]
  IC50: 7000 nM
[19]
  IC50: > 10000 nM
[20]
  Activity: 50%
[21]
  Activity: 9.5%
[22]
  inhibition: inactive
[23]
  inhibition: inactive
[24]
  inhibition: inactive
[25]
  inhibition: inactive
[26]
  inhibition: inactive
[27]
  inhibition: inactive
[28]
  IC50: 500 nM
[29]
  IC50: 500 nM
[30]
  IC50: 100 nM
[31]
  Activity: Active
[32]
  IC50: > 10000 nM

## Oc1cc(-c2nc(Nc3ccccc3)c3ccccc3n2)cc(O)c1O
[1]
  IC50: 650 nM
[2]
  IC50: 5500 nM

## COc1cc(-c2nc(Nc3ccc(C)cc3C)c3ccccc3n2)cc(OC)c1OC
[1]
  IC50: 750 nM
[2]
  IC50: 2600 nM

## Oc1cc(-c2nc(Nc3ccc(Cl)cc3)c3ccccc3n2)cc(O)c1O
[1]
  IC50: 550 nM
[2]
  IC50: 4250 nM

## COc1cc(-c2nc(NCc3ccc(N)cc3)c3ccccc3n2)cc(OC)c1OC
[1]
  IC50: 380 nM
[2]
  IC50: 480 nM

## Oc1cc(-c2nc(NCc3ccc(F)c(F)c3)c3ccccc3n2)cc(O)c1O
[1]
  IC50: 280 nM
[2]
  IC50: 600 nM

## COc1cc(-c2nc(Nc3ccccc3)c3ccccc3n2)cc(OC)c1OC
[1]
  IC50: 280 nM
[2]
  IC50: 380 nM

## COc1ccc(Nc2nc(-c3cc(OC)c(OC)c(OC)c3)nc3ccccc23)cc1
[1]
  IC50: 500 nM
[2]
  IC50: 1100 nM

## Oc1cc(-c2nc(Nc3ccc4[nH]ncc4c3)c3ccccc3n2)cc(O)c1O
[1]
  IC50: 780 nM
[2]
  IC50: 710 nM

## Nc1ccc(CNc2nc(-c3cc(O)c(O)c(O)c3)nc3ccccc23)cc1
[1]
  IC50: 570 nM
[2]
  IC50: 670 nM

## COc1cc(-c2nc(Nc3ccc4nc[nH]c4c3)c3ccccc3n2)cc(OC)c1OC
[1]
  IC50: 430 nM
[2]
  IC50: 1500 nM

## Oc1ccc(Nc2nc(-c3cc(O)c(O)c(O)c3)nc3ccccc23)cc1
[1]
  IC50: 970 nM
[2]
  IC50: 1120 nM

## Oc1cc(-c2nc(Nc3ccc4c(c3)OCO4)c3ccccc3n2)cc(O)c1O
[1]
  IC50: 5500 nM
[2]
  IC50: 800 nM

## Cc1ccc(Nc2nc(-c3cc(O)c(O)c(O)c3)nc3ccccc23)c(C)c1
[1]
  IC50: 730 nM
[2]
  IC50: 3700 nM

## COc1cc(-c2nc(NCc3ccc(Cl)c(Cl)c3)c3ccccc3n2)cc(OC)c1OC
[1]
  IC50: 300 nM
[2]
  IC50: 730 nM
